ChEMBL document CHEMBL2021799, “Exploring the interplay of physicochemical properties, membrane permeability and giardicidal activity of some benzimidazole derivatives” (Eur J Med Chem, 2012)
pIC50: −log10 of the molar value. ≈ marks a conversion by molar mass, not a printed value.

Columns and labels:
Giardia intestinalis [1] = assay: Antiparasitic activity against Giardia duodenalis IMSS:0989 after 48 hrs; assay type: functional, organism-based; conditions: IMSS:0989, 48 h
Method in brief: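 G. duodenalis trophozoites grown in modified TYI-S-33 with 10% calf serum and bovine bile. 5 × 10⁴ trophozoites incubated 48 h at 37 °C with increasing compound concentrations; DMSO-treated trophozoites as negative control. An aliquot was then subcultured 48 h in fresh drug-free medium, trophozoites counted, and IC50 obtained by Probit analysis.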

[2] = Aqueous solubility of the compound
[3] = Distribution coefficient, log D of the compound; conditions: octanol/water
[4] = Lipophilicity, logkw of the compound by RP-HPLC analysis
Caco-2 [5] = assay: Apparent permeability from basolateral to apical side of human Caco2 cells at 100 uM up to 90 mins; conditions: caco-2, 1.5 h
Caco-2 [6] = assay: Apparent permeability from apical to basolateral side of human Caco2 cells at 100 uM up to 90 mins; conditions: caco-2, 1.5 h
Caco-2 [7] = assay: Efflux ratio of permeability from apical to basolateral side over basolateral to apical side in human Caco2 cells at 100 uM up to 90 mins; conditions: caco-2, 1.5 h
Caco-2 [8] = assay: Influx ratio of permeability from basolateral to apical side over apical to basolateral side in human Caco2 cells at 100 uM up to 90 mins; conditions: caco-2, 1.5 h
Giardia intestinalis [9] = assay: Ratio of metronidazole IC50 to compound IC50 for Giardia duodenalis IMSS:0989; assay type: functional
[10] = aqueous medium, not specified further

pIC50 (Giardia intestinalis [1])	solubility [2, 10]	log1/S ([2]; buffer)	logD [3]	logKw [4]	Papp (Caco-2 [5])	Papp (Caco-2 [6])	Ratio (Caco-2 [7])	Ratio (Caco-2 [8])	Compound	solubility ([2]; buffer)	Ratio IC50 (Giardia intestinalis [9])
–	0.0412 µg/mL (≈ 0.176 µM)	6.75	3.98	2.33	–	–	–	–	Cn1c(C(F)(F)F)nc2cc(Cl)ccc21	–	–
–	0.033 µg/mL (≈ 0.141 µM)	6.85	4.02	2.37	–	–	–	–	Cn1c(C(F)(F)F)nc2ccc(Cl)cc21	–	–
5.61	0.281 µg/mL (≈ 1.09 µM)	5.96	3.65	2.05	23.9 ×10⁻⁶ cm/s	26.7 ×10⁻⁶ cm/s	0.89	1.11	COC(=O)c1ccc2c(c1)nc(C(F)(F)F)n2C	–	–
–	–	–	–	–	37.9 ×10⁻⁶ cm/s	–	0.78	1.27	CC(C)NCC(O)COc1cccc2ccccc12 (centres undefined) [PROPRANOLOL]	–	–
6.91	–	–	–	–	–	–	–	–	CSc1nc2ccc(Cl)cc2n1C	–	–
6.68	29.6 µg/mL (≈ 115 µM)	3.93	3.92	1.33	8.98 ×10⁻⁶ cm/s	14.6 ×10⁻⁶ cm/s	0.61	1.62	CNC(=O)c1ccc2nc(C(F)(F)F)n(C)c2c1	–	–
7.36	–	–	–	–	–	–	–	–	Cc1nc2ccc(Cl)cc2n1C	–	–
6.49	87.8 µg/mL (≈ 361 µM)	3.6	2.68	1.21	–	–	–	–	CNC(=O)c1ccc2[nH]c(C(F)(F)F)nc2c1	–	–
6.48	98.7 µg/mL (≈ 404 µM)	3.39	3.7	1.13	4.65 ×10⁻⁶ cm/s	5.09 ×10⁻⁶ cm/s	0.91	1.09	Cn1c(C(F)(F)F)nc2ccc(C(=O)O)cc21	–	–
7.26	–	–	3.73	1.68	4.34 ×10⁻⁶ cm/s	5.15 ×10⁻⁶ cm/s	–	–	COC(=O)Nc1nc2ccc(C(=O)c3ccccc3)cc2[nH]1 [MEBENDAZOLE]	–	–
6.88	0.0401 µg/mL (≈ 0.112 µM)	6.94	4.06	2.4	11 ×10⁻⁶ cm/s	21.9 ×10⁻⁶ cm/s	0.5	1.99	CCN(CC)C(=O)COC(=O)c1ccc2c(c1)nc(C(F)(F)F)n2C	–	–
7.26	0.0716 µg/mL (≈ 0.333 µM)	6.47	3.86	2.24	11.2 ×10⁻⁶ cm/s	7.98 ×10⁻⁶ cm/s	1.4	0.71	Cc1nc2cc(Cl)c(Cl)cc2n1C	–	–
7.48	1.14 µg/mL (≈ 6.39 µM)	5.19	3.33	1.78	9.57 ×10⁻⁶ cm/s	7.12 ×10⁻⁶ cm/s	1.34	0.74	CSc1nc2ccccc2n1C	–	–
5.56	10.9 µg/mL (≈ 44.6 µM)	4.35	2.98	1.47	7.25 ×10⁻⁶ cm/s	9.83 ×10⁻⁶ cm/s	0.74	1.35	Cn1c(C(F)(F)F)nc2cc(C(=O)O)ccc21	–	–
6.33	0.0572 µg/mL (≈ 0.16 µM)	6.62	2.81	2.29	13 ×10⁻⁶ cm/s	15.4 ×10⁻⁶ cm/s	0.84	1.17	CCN(CC)C(=O)COC(=O)c1ccc2nc(C(F)(F)F)n(C)c2c1	–	–
7.05	5790 µg/mL (≈ 39600 µM)	1.4	1.77	0.42	10.2 ×10⁻⁶ cm/s	9.03 ×10⁻⁶ cm/s	1.13	0.88	Cc1nc2ccccc2n1C	–	–
7.74	36 µg/mL (≈ 219 µM)	3.65	2.7	1.23	14.5 ×10⁻⁶ cm/s	8.14 ×10⁻⁶ cm/s	1.78	0.56	Cn1c(S)nc2ccccc21	–	67
–	0.992 µg/mL (≈ 5.33 µM)	5.27	3.36	1.8	–	–	–	–	FC(F)(F)c1nc2ccccc2[nH]1	–	–
7.25	0.025 µg/mL (≈ 0.0835 µM)	7.07	3.93	2.44	–	–	–	–	COC(=O)Nc1nc2ccc(Sc3ccccc3)cc2[nH]1 [FENBENDAZOLE]	–	–
7.55	0.0172 µg/mL (≈ 0.0809 µM)	7.09	4.11	2.46	14.2 ×10⁻⁶ cm/s	7.59 ×10⁻⁶ cm/s	1.87	0.53	CSc1nc2cc(Cl)ccc2n1C	–	–
5.92	0.555 µg/mL (≈ 2.27 µM)	5.64	3.52	1.94	23 ×10⁻⁶ cm/s	32.7 ×10⁻⁶ cm/s	0.7	1.42	COC(=O)c1ccc2[nH]c(C(F)(F)F)nc2c1	–	–
5.42	0.0859 µg/mL (≈ 0.333 µM)	6.47	3.86	2.24	21.8 ×10⁻⁶ cm/s	39.2 ×10⁻⁶ cm/s	0.55	1.8	COC(=O)c1ccc2nc(C(F)(F)F)n(C)c2c1	–	–
6.76	0.189 µg/mL (≈ 0.819 µM)	–	–	–	0.74 ×10⁻⁶ cm/s	0.57 ×10⁻⁶ cm/s	–	–	O=C(O)c1ccc2nc(C(F)(F)F)[nH]c2c1	–	–
7.70	0.588 µg/mL (≈ 2.96 µM)	5.59	3.47	1.9	27.2 ×10⁻⁶ cm/s	14.1 ×10⁻⁶ cm/s	1.93	0.51	Cn1c(S)nc2ccc(Cl)cc21	–	27
6.62	–	9.12	4.95	3.19	9.57 ×10⁻⁶ cm/s	5.21 ×10⁻⁶ cm/s	1.83	0.54	Cn1c(N)nc2cc(Cl)ccc21	0.0001 µg/mL (≈ 0.000551 µM)	–
7.35	3.79 µg/mL (≈ 19.1 µM)	4.71	3.14	1.61	9.57 ×10⁻⁶ cm/s	6.92 ×10⁻⁶ cm/s	1.38	0.72	Cn1c(S)nc2cc(Cl)ccc21	–	61
–	0.0025 µg/mL (≈ 0.0098 µM)	8	4.49	2.78	–	–	–	–	FC(F)(F)c1nc2cc(Cl)c(Cl)cc2[nH]1	–	–

Compound	pIC50 (Giardia intestinalis [1])	solubility [2, 10]	log1/S ([2]; buffer)	logD [3]	logKw [4]	Papp (Caco-2 [5])	Papp (Caco-2 [6])	Ratio (Caco-2 [7])	Ratio (Caco-2 [8])	solubility ([2]; buffer)	Ratio IC50 (Giardia intestinalis [9])
c1ccc2[nH]cnc2c1 [BENZIMIDAZOLE]	3.86	7600 µg/mL (≈ 64400 µM)	1.45	1.37	0.27	–	–	–	–	–	–
COC(=O)Nc1nc2ccccc2[nH]1 [CARBENDAZIM]	–	–	1.89	1.49	0.9	–	–	–	–	2441 µg/mL (≈ 12800 µM)	–
CCCSc1ccc2nc(NC(=O)OC)[nH]c2c1 [ALBENDAZOLE]	–	0.75 µg/mL (≈ 2.83 µM)	5.55	3.83	1.95	1.99 ×10⁻⁶ cm/s	3.14 ×10⁻⁶ cm/s	0.74	1.35	–	–
